# mIAP act = activators of mouse IAP, primary screen, biochemical, luminescence, uHTS | intestinal alkaline phosphatase [Mus musculus] | muIAP, CDP-Star luminescence, 30 min; active compounds read high; 1 = vehicle-only enzyme signal, 0 = enzyme-free wells | activation factor at 10 µM | hit rate 0.24% among 330,000;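 active = activation factor of at least 2 at 20 µM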
#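 Assay system: mouse IAP enzyme / Compound: DMSO-dissolved test compounds / Timing: 30 min, room temperature / Measured by: luminescence from enzymatic CDP-Star hydrolysis / Control set: DMSO-only wells, enzyme-free buffer wells as negative control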
# hIAP act = human IAP activators, primary screen, biochemical, luminescence, uHTS; Intestinal-type alkaline phosphatase (Homo sapiens), P09923; purified human IAP, CDP-Star luminescence, 30 min; active compounds read high; 1 = vehicle-only enzyme, 0 = enzyme-free background; activation factor at 10 µM; hit rate 0.16% among 330,000; AID 2524, 2010;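 active = activation factor of the enzyme at least 2-fold when tested at 20 µM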
# Target sequence (P09923 whole entry, looked up): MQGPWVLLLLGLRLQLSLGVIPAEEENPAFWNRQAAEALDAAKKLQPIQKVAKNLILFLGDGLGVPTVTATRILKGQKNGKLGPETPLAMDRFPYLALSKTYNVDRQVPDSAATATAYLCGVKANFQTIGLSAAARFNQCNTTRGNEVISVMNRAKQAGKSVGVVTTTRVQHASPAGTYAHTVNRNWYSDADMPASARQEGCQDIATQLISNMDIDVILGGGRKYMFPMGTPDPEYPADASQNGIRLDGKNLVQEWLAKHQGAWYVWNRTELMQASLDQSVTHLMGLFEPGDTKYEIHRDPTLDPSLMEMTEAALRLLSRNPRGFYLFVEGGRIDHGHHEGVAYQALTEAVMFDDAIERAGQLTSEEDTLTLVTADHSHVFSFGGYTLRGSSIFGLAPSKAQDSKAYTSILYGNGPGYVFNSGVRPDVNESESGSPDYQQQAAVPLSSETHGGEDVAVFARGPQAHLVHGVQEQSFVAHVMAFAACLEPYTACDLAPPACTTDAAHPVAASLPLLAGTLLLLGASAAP
# bIAP inh = bovine intestinal alkaline phosphatase inhibitors, primary screen, selectivity assay for TNAP inhibitor project, biochemical, bovine IAP, CDP-star luminescence; purified bovine IAP, 30 min; AID 1019, 2008; 190,000 tested, under 10 active; alkaline phosphatase, intestinal [Bos taurus]; inhibition, % at 20 µM;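 active = over 50% inhibition of intestinal alkaline phosphatase at 20 µM in the single-dose screen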
#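 Assay system: bovine IAP enzyme; medium: DEA buffer 100 mM, pH 9.8, with MgCl2 1.0 mM, ZnCl2 0.02 mM; doses: 20 µM single dose; incubation: enzyme reaction for 30 min at room temperature; detection: CDP-star luminescence signal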
# hIAP block = human IAP inhibitors, primary screen, biochemical, luminescence, uHTS | Intestinal-type alkaline phosphatase (Homo sapiens), P09923 | purified IAP, CDP-Star luminescence, 30 min | inhibition, % at 10 µM | hit rate 0.12% among 330,000 | AID 2544, 2010;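 active = inhibition reaching a set limit with compound at 10 µM in the primary screen, cut at about 35% in these data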
# bIAP act = bovine intestinal alkaline phosphatase activators, primary screen, biochemical, bovine IAP, CDP-star luminescence; alkaline phosphatase, intestinal [Bos taurus]; hit rate 0.17% among 200,000; activation factor at 20 µM; purified bovine IAP, 30 min; active compounds read high; fold of DMSO-control signal, blank-subtracted;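 active = activation factor of 2 or more at 20 µM, a signal rise over negative controls twice the positive control's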
# mIAP inh = inhibitors of mouse IAP, primary screen, biochemical, luminescence, uHTS; intestinal alkaline phosphatase [Mus musculus]; purified mouse IAP, CDP-Star luminescence, 30 min; inhibition, % at 10 µM; hit rate 0.2% among 330,000;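 active = inhibition of at least 40% at 10 µM in the primary screen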
# mIAP inh confirm = inhibitors of mouse IAP, confirmation, biochemical, luminescence, single concentration | shares compounds with mIAP inh | purified mouse IAP, CDP-Star luminescence, 30 min | AID 434971, 2010 | hit rate 4.7% among 11,000 | inhibition, % at 10 µM;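 active = inhibition of at least 40% at 10 µM in either of the two replicates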
# Hits are given with their value; n = inactive; x = not tested or not shown. A selection: hits, their analogues and other compounds. The true share with any hit is near 0.79%.
SMILES,mIAP act,hIAP act,bIAP inh,hIAP block,bIAP act,mIAP inh,mIAP inh confirm
Cc1cccc(C)c1Nc1ncnc(N)c1[N+](=O)[O-],n,n,n,n,n,n,x
Cc1ccc2[nH]c(=O)c(C(c3nnnn3Cc3ccccc3)N3CCc4ccccc43)cc2c1 (stereo unspecified),n,n,n,n,n,55,64
Cc1cc(O)c(-c2cc(C(=O)NCc3ccc4c(c3)OCO4)[nH]n2)cc1C,n,n,n,n,n,n,x
O=C(CSc1nc2ccccc2c(=O)[nH]1)c1ccc(O)c(O)c1,n,n,x,n,n,62,72
NS(=O)(=O)c1ccc(-c2ccc(/C=C3\NC(=S)NC3=O)o2)cc1,n,n,x,n,x,89.7,76.9
C#CCOCCOCCOCCNc1nc(N2CCN(C(=O)CCCCCCCCCCNC(=O)[C@@H](CCSC)n3cc(CCO)nn3)CC2)nc(N2CCN(C(=O)CCCCCCCCCCNC(=O)[C@H]([C@@H](C)CC)n3cc(CCCCCN)nn3)CC2)n1,3.5,n,x,n,x,n,n
CC(=O)c1cccc(NS(=O)(=O)c2ccc(C(=O)Nc3ccccc3)cc2)c1,n,n,x,n,x,n,x
CC(C)=NOc1nc(N2CCOCC2)nc(N2CCOCC2)n1,n,n,x,n,x,n,x
Cc1ccc(C(=O)Nc2nc(-c3ccco3)c(-c3ccco3)s2)o1,n,n,x,n,x,64,68
O=C(c1cnn2c(C(F)(F)F)cc(-c3ccc(Br)cc3)nc12)N1CCOCC1,x,x,n,x,n,x,x
O=C1c2c(O)cc(O)cc2O[C@H](c2ccc(O)c(O)c2)[C@@H]1O,n,n,n,n,n,64,58
Cc1ccc(S(=O)(=O)NCCC(=O)NCC(=O)Nc2c(C)cccc2C)cc1C,n,n,x,n,x,n,x
COc1ccccc1[C@H]1C(c2ccccc2)=NN(c2ccccc2)[C@@H]1CO,2.2,x,x,x,x,n,n
COc1ccccc1/C=C/C=N/n1c(-c2ccccn2)n[nH]c1=S,n,n,x,n,x,n,x
O=[N+]([O-])c1c(NCc2ccco2)ccc2nonc12,n,n,x,n,x,41.3,51.1
Cc1ccccc1NC(=O)CSc1nnc(-c2ccco2)c(-c2ccco2)n1,n,n,n,n,n,52.5,51.0
C#CCOCCOCCOCCNc1nc(N2CCN(C(=O)CCCCCCCCCCNC(=O)Cn3cc(C[C@@H](C)O)nn3)CC2)nc(N2CCN(C(=O)CCCCCCCCCCNC(=O)[C@@H]([C@H](C)CC)n3cc(CCCCCN)nn3)CC2)n1,6.11,n,x,n,x,n,n
Cc1nc(SCC(=O)Nc2ccc(CN3CCCC3)cc2)c2c(C)c(C)sc2n1,n,n,x,n,x,n,x
COc1ccc(NC(=O)Nc2cc(C)ccc2OC)cc1,n,n,n,n,n,n,x
CCOC(=O)NNc1ccc2nonc2c1[N+](=O)[O-],n,n,x,n,x,43.4,43.6
O=C(O)CCCN1C(=O)/C(=C/C=C/c2ccco2)SC1=S,n,n,x,n,x,67.6,68.7
CC(C)c1ccc(C(=O)NNC(=O)c2n[nH]c(=O)c3ccccc23)cc1,n,n,x,n,x,n,x
CCc1nnc(NS(=O)(=O)c2ccc(NC(=O)c3cccc(OC)c3)cc2)s1,n,n,x,n,x,n,x
O=C1OC2(c3ccccc31)c1cc(I)c(O)c(I)c1Oc1c2cc(I)c(O)c1I,n,n,x,n,x,44.4,64.4
O=C(O)c1ccc2c(c1)C(=O)N(Cc1ccc3c(c1)OCO3)C2=O,n,n,n,n,n,n,x
SMILES,mIAP act,hIAP act,bIAP inh,hIAP block,bIAP act,mIAP inh,mIAP inh confirm
COc1cc(CCC(=O)Nc2ccc(C)c(S(=O)(=O)N3CCCCCC3)c2)cc(OC)c1OC,n,n,x,n,x,n,x
O=C(Nc1ccc(Cl)c(Cl)c1)Nc1cc(S(=O)(=O)N2CCOCC2)ccc1N1CCCC1,3.12,n,n,n,n,n,n
CC1(C)NC(=O)N(CCC(=O)Nc2cc(C(F)(F)F)ccc2Cl)C1=O,n,n,x,n,x,n,x
Cc1ccc(CNC(=O)C2(NC(=O)Nc3ccc(C)cc3)CCCCC2)cc1,6.6,n,n,n,n,n,n
Cc1cc(NS(=O)(=O)c2ccc(Nc3nc(-c4sc(N)nc4C)cs3)cc2)no1,n,n,n,n,n,44.1,59.4
C[C@H](CO)N1C[C@H](C)[C@@H](CN(C)C(=O)NC2CCCCC2)Oc2ccc(NC(=O)Nc3ccccc3)cc2C1=O,2.59,n,x,n,x,n,n
Cc1c2cc(O)c(=O)cc-2oc2cc(O)c(O)cc12,n,n,x,n,n,73.0,85.6
CC(C)CC(=O)NC(NC(=S)Nc1sc2c(c1C#N)CCCC2)C(Cl)(Cl)Cl (stereo unspecified),n,n,n,n,n,40.6,41.3
O=C(CSc1nc2ncccc2[nH]1)Nc1ccccc1-c1ccccc1,n,n,x,n,x,n,x
O=C(CCCc1ccccc1)Nc1ccnn1C1CCN(Cc2ccccc2F)CC1,n,n,x,n,x,n,x
O=C(Cn1nc(C(=O)O)c2ccccc2c1=O)Nc1cc(C(F)(F)F)ccc1-n1cncn1,n,n,x,n,x,n,x
CCOc1ccc(S(=O)(=O)Nc2cc(Sc3ncn[nH]3)c3oc(=O)sc3c2)cc1,n,n,n,n,n,71.7,82.0
CC(C)COc1ccc(C(=S)N2CCCC2)cc1,n,n,x,n,x,n,x
Cc1onc(-c2ccccc2)c1CNC(=O)Nc1ccc(F)cc1F,n,n,x,n,x,n,x
Cc1nc(N)sc1-c1csc(Nc2cccc(C(=O)O)c2)n1,n,n,x,n,x,51.9,54.0
CN(Cc1ccc(Cl)s1)C(=O)CNC(=O)CNC(=O)c1ccc(Cl)cc1Cl,n,n,x,n,x,n,x
O=C1CSC(=S)N1/N=C/c1ccc(O)c(O)c1O,n,n,x,n,x,92,88
Cc1ccc(Cl)cc1NC(=O)C1CC1c1ccccc1 (stereo unspecified),n,n,x,n,x,n,x
Cc1ccc(-n2c(C)cc(/C=N/NC(N)=S)c2C)cc1,n,n,n,n,n,n,x
Cc1ccc(NC(=O)NC2CCCCCCC2)cc1C,3.33,n,x,n,x,n,n

# Screening data from PubChem.
